# Results gathered from unrelated publications.
# Each line is one published result; the experiments were not run side by side.
# Target: G protein-coupled receptor kinase 4 (GRK4, Homo sapiens, UniProt P32298)
Compound,effect on,mode,method,concentration,measurement,result
O=C1NC(=O)c2cc(Nc3ccc(F)cc3)c(Nc3ccc(F)cc3)cc21,cell-free assay,,,0.5 µM,remaining signal,103%
CC(=O)N1CCC(c2ccc(C(=O)NC(=N)N)cc2C(F)(F)F)CC1,cell-free assay,,competition with immobilised ligand,1 µM,remaining binding,100%
COc1cc2ncnc(Nc3ccc(Oc4ccccc4)c(C)c3C)c2cc1OC,enzyme activity,inhibitor,,1 µM,inhibition,-4%
O=C(Nc1cnn(-c2csc(C(=O)NC3COC3)c2)c1)Nc1ccccc1Cl,enzyme activity,inhibitor,,5 µM,remaining activity,97%
CN(C)C1CCN(CC#Cc2nn(C3CCCC3)c3nc(NCc4ccccc4)ncc23)C1 (centres unmarked),enzyme activity,inhibitor,FRET,10 µM,inhibition,-6%
c1ccc(N2CCN(Cc3nc4ccccc4[nH]3)CC2)nc1,binding,,competition with immobilised ligand,1 µM,remaining binding,100%
Nc1ncnc2occ(-c3ccc(NC(=O)Nc4cc(C(F)(F)F)ccc4F)cc3)c12,cell-free assay,inhibitor,,20 µM,remaining signal,89%
CCN(CC)CCNC(=O)c1c(C)[nH]c(/C=C2\C(=O)Nc3ccc(F)cc32)c1C,cell-free assay,,,0.5 µM,remaining signal,75.8%
CN(C)CC#Cc1ccc(OCCCc2sc(N3CCc4cccc(C(=O)Nc5nc6ccccc6s5)c4C3)nc2C(=O)O)c(F)c1,cell-free assay,,competition with immobilised ligand,1 µM,remaining binding,100%
O=C1Nc2ccc(Cl)cc2C1=Cc1cc(Cl)c(O)c(Cl)c1,cell-free assay,,,0.5 µM,remaining signal,108%
Cc1ccc(C(=O)Nc2ccc(CN3CCN(C)CC3)c(C(F)(F)F)c2)cc1C#Cc1cnc2cccnn12,enzyme activity,inhibitor,,23.5 nM,remaining activity,96%
O=C(Nc1cnn(-c2csc(C(=O)NC3COC3)c2)c1)Nc1c(F)cccc1Cl,enzyme activity,inhibitor,,5 µM,remaining activity,93.6%
O=C(Nc1ccc(Oc2ccc(F)cc2)cc1)N1CCc2ncccc2[C@H]1c1ccc(F)cc1,cell-free assay,,competition with immobilised ligand,1 µM,remaining binding,93%
CC(C)(C)c1nc(-c2cccc(NS(=O)(=O)c3c(F)cccc3F)c2F)c(-c2ccnc(N)n2)s1,enzyme activity,inhibitor,radiometric,1 µM,remaining activity,59%
